Test results taken from ChEMBL document CHEMBL4837234, “"Clicking" fragment leads to novel dual-binding cholinesterase inhibitors” (Bioorg Med Chem, 2021).
pIC50: −log10 of the molar value. Active and inactive are the calls of the source. The rule behind the calls is not given here.

Assays:
[1] = biological target: T1, Acetylcholinesterase (Homo sapiens, UniProt P22303); assay: Inhibition of human erythrocyte AChE using acetylthiocholine iodide as substrate incubated for 25 mins by DTNB reagent based Ellman's method; assay type: tissue-based
T1 sequence (P22303 whole entry): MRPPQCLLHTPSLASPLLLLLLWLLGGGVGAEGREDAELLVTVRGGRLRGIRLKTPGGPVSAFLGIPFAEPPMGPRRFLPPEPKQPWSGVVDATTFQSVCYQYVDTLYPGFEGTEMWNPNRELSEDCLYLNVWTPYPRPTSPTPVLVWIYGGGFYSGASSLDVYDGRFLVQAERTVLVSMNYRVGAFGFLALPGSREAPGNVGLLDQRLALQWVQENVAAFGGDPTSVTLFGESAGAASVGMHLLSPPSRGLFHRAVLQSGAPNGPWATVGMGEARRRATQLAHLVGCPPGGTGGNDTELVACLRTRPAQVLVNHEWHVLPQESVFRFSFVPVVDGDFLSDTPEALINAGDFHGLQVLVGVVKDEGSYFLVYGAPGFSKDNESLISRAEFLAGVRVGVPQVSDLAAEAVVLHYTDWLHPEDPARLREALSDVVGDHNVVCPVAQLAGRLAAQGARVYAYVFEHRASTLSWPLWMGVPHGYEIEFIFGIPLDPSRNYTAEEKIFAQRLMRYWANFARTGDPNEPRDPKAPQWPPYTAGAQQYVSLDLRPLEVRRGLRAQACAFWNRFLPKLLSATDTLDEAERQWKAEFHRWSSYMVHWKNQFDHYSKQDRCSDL

[2] = biological target: T2, Cholinesterase (Homo sapiens, UniProt P06276); assay: Inhibition of human serum BuChe using butyrylthiocholine iodide as substrate incubated for 25 mins by DTNB reagent based Ellman's method; assay type: cell-free
T2 sequence (P06276 whole entry): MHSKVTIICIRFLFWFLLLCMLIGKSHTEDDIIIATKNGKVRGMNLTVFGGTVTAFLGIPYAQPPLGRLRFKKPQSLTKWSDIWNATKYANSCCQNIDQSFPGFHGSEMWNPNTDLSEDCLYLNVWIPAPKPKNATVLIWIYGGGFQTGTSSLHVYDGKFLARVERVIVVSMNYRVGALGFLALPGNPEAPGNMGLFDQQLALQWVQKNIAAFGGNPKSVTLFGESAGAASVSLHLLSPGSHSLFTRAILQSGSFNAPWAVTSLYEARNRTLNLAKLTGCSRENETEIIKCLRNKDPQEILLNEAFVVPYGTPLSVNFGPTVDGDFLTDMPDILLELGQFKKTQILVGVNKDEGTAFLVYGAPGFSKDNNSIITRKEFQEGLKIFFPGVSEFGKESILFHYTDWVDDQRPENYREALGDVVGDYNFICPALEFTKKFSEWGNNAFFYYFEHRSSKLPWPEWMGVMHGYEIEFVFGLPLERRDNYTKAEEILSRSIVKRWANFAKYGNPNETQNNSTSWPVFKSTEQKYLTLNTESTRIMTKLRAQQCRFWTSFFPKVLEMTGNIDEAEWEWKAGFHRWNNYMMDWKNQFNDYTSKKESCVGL
In short: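 Compound (Tween 80/EtOH stock, final dilutions in pH 8.0 phosphate buffer) preincubated with enzyme 30 min at room temperature, then substrate 0.5 mM plus DTNB, 25 min, 37 °C; yellow anion read spectrophotometrically. Triplicate, three occasions; IC50 from % activity vs log concentration.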

[3] = biological target: T1, Acetylcholinesterase; assay: Mixed type inhibition of human erythrocyte AChE assessed as increase in Km at 3.3 to 9.9 nM using varying level of acetylthiocholine iodide as substrate by Lineweaver-Burk plot analysis; assay type: tissue-based; conditions: dose 3.3-9.9 nM
In short: (§1)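 hAChE from human erythrocytes, washed in saline and lysed in 0.1 M Na₃PO₄ pH 7.4 with 0.5% Triton-X, then diluted. Ellman set-up (30 min room-temperature preincubation, then 37 °C with DTNB 1.2 mM) using substrate 0.25, 0.5, 1 and 2 mM and inhibitor 3.3 and 9.9 nM. Vmax and Km by nonlinear regression of substrate–velocity curves; Lineweaver–Burk by linear regression.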

[4] = biological target: T2, Cholinesterase; assay: Mixed type inhibition of human serum BuChe assessed as decrease in Vmax at 89 to 267 nM using varying level of butyrylthiocholine iodide as substrate by Lineweaver-Burk plot analysis; assay type: cell-free; conditions: dose 89-267 nM
In short: (§2)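 hBChE from human plasma diluted 1:125 in 0.1 M Na₃PO₄ pH 7.4. Ellman set-up (30 min room-temperature preincubation, then 37 °C with DTNB 1.2 mM) with substrate 0.25, 0.5, 1 and 2 mM and inhibitor 89 and 267 nM. Vmax and Km from nonlinear regression of substrate–velocity curves; Lineweaver–Burk plots by linear regression.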

[5] = biological target: T1, Acetylcholinesterase; assay: Mixed type inhibition of human erythrocyte AChE assessed as decrease in Vmax at 3.3 to 9.9 nM using varying level of acetylthiocholine iodide as substrate by Lineweaver-Burk plot analysis; assay type: tissue-based; conditions: dose 3.3-9.9 nM; in short: as §1
[6] = biological target: T2, Cholinesterase; assay: Mixed type inhibition of human serum BuChe assessed as increase in Km at 89 to 267 nM using varying level of butyrylthiocholine iodide as substrate by Lineweaver-Burk plot analysis; assay type: cell-free; conditions: dose 89-267 nM; in short: as §2

| Structure (SMILES) | pIC50 [1] | pIC50 [2] | inhibition [3] | inhibition [4] | inhibition [5] | inhibition [6] |
| --- | --- | --- | --- | --- | --- | --- |
| COc1ccc2[nH]cc(CCNC(=O)Cn3cc(CCCCN(C)CCCC4c5cc(OC)c(OC)cc5CCN4C)nn3)c2c1 (stereo unspecified) | 5.66 | 5.80 | – | – | – | – |
| COc1ccc2[nH]cc(CCNC(=O)CCCCn3cc(CCCCN4CC[C@@]56C=C[C@H](O)C[C@@H]5Oc5c(OC)ccc(c56)C4)nn3)c2c1 | 7.74 | 6.02 | – | – | – | – |
| COc1ccc2[nH]cc(CCNC(=O)Cn3cc(CCCCN4CC[C@@]56C=C[C@H](O)C[C@@H]5Oc5c(OC)ccc(c56)C4)nn3)c2c1 | 7.64 | 6.26 | – | – | – | – |
| COc1ccc2c3c1O[C@H]1C[C@@H](O)C=C[C@@]31CCN(CCCCc1cn(CC(=O)NCCc3c[nH]c4ccccc34)nn1)C2 | 6.86 | 6.04 | – | – | – | – |
| COc1ccc2[nH]cc(CCNC(=O)Cn3cc(CN4CC[C@@]56C=C[C@H](O)C[C@@H]5Oc5c(OC)ccc(c56)C4)nn3)c2c1 | 5.27 | 5.05 | – | – | – | – |
| COc1ccc2c3c1O[C@H]1C[C@@H](O)C=C[C@@]31CCN(CCCCc1cn(CCCCC(=O)NCCc3c[nH]c4ccccc34)nn1)C2 | 7.51 | 5.89 | – | – | – | – |
| COc1ccc2c3c1O[C@H]1C[C@@H](O)C=C[C@@]31CCN(CCCCc1cn(CCCC(=O)NCCc3c[nH]c4ccccc34)nn1)C2 | 6.92 | 6.68 | Active | Active | Active | Active |
| COc1ccc2[nH]cc(CCNC(=O)CCCCn3cc(CN4CC[C@@]56C=C[C@H](O)C[C@@H]5Oc5c(OC)ccc(c56)C4)nn3)c2c1 | 6.00 | 5.70 | – | – | – | – |
| COc1ccc2[nH]c(CCNC(=O)Cn3cc(CCCCN4CCc5cc(OC)c(OC)cc5C4CCCN4C(=O)c5ccccc5C4=O)nn3)cc2c1 (stereo unspecified) | 3.76 | 4.24 | – | – | – | – |
| COc1ccc2[nH]c(CCNC(=O)CCCn3cc(CCCCN4CCc5cc(OC)c(OC)cc5C4CCCN4C(=O)c5ccccc5C4=O)nn3)cc2c1 (stereo unspecified) | 3.80 | 5.34 | – | – | – | – |
| COc1ccc2[nH]cc(CCNC(=O)Cn3cc(CN4CCc5cc(OC)c(OC)cc5C4CCCN4C(=O)c5ccccc5C4=O)nn3)c2c1 (stereo unspecified) | 4.40 | 4.58 | – | – | – | – |
